For test [1], the system named is Brassica napus. The experiment in a line: Herbicidal activity against Brassica napus (oilseed rape) assessed as inhibition of stalk growth at 1 mg/L after 5 days by petri dish culture method relative to control. The format is functional. As to conditions: 120 h, read-out: GI. The procedure, abridged:
(§1)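 Test solutions were made in DMF, emulsified with Tween 80, and diluted with water, then added to Petri dishes lined with two filter papers. Twenty rape and twenty barnyard grass seeds were incubated 5 days at 23 ± 1 °C, 60 ± 5% humidity, 10 Klux, 12 h/day light. Mean length of 10 roots and 10 stems gave percent inhibition versus distilled-water controls.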

In test [2] the test system is Brassica napus. Kind of test: Herbicidal activity against Brassica napus (oilseed rape) assessed as inhibition of stalk growth at 10 mg/L after 5 days by petri dish culture method relative to control. The format is functional. As to conditions: 120 h, read-out: GI. The procedure, abridged: as §1
Test [3] relates to Echinochloa crus-galli. The experiment in a line: Herbicidal activity against Echinochloa crus-galli (barnyard grass) assessed as inhibition of stalk growth at 1 mg/L after 5 days by petri dish culture method relative to control. As to conditions: 120 h, read-out: GI. The format is functional. The method in brief: as §1
Test [4] concerns Echinochloa crus-galli. The experiment in a line: Herbicidal activity against Echinochloa crus-galli (barnyard grass) assessed as inhibition of stalk growth at 10 mg/L after 5 days by petri dish culture method relative to control. It is filed as functional. As to conditions: 120 h, read-out: GI. The method in brief:
as §1

Test [5] relates to Brassica napus. Kind of test: Herbicidal activity against Brassica napus (oilseed rape) assessed as inhibition of root elongation after 5 days by petri dish culture method. It is filed as functional, organism-based.
The subject of test [6] is Brassica napus. Kind of test: Herbicidal activity against Brassica napus (oilseed rape) assessed as inhibition of root growth at 1 mg/L after 5 days by petri dish culture method relative to control. It is filed as functional. As to conditions: 120 h, read-out: GI. The method in brief:
as §1

The test system of test [7] is Brassica napus. Kind of test: Herbicidal activity against Brassica napus (oilseed rape) assessed as inhibition of root growth at 10 mg/L after 5 days by petri dish culture method relative to control. It is filed as functional. As to conditions: 120 h, read-out: GI. The procedure, abridged: as §1
In test [8] the test system is Echinochloa crus-galli. Kind of test: Herbicidal activity against Echinochloa crus-galli (barnyard grass) assessed as inhibition of root growth at 1 mg/L after 5 days by petri dish culture method relative to control. The format is functional. The settings on record: 120 h, read-out: GI. The method in brief:
as §1

In test [9] the test system is Echinochloa crus-galli. Kind of test: Herbicidal activity against Echinochloa crus-galli (barnyard grass) assessed as inhibition of root growth at 10 mg/L after 5 days by petri dish culture method relative to control. As to conditions: 120 h, read-out: GI. It is filed as functional. The procedure, abridged:
as §1

Consider 15 compounds from ChEMBL document CHEMBL3045731, “Facile synthesis and herbicidal evaluation of 4H-3,1-benzoxazin-4-ones and 3H-quinazolin-4-ones with 2-phenoxymethyl substituents” (Molecules, 2012).

As to `COc1ccc(Cl)cc1Cl`, the inhibition of growth at 1 µg/mL in [1] worked out at 89.1%; in [3] it was 45.5%; in test [6] it was 91%; in test [8] it was 67.3%. Moreover, the inhibition of growth at 10 µg/mL is 93.6% in test [2], 76.2% in test [4], 100% in test [7] and 99.1% in [9]. Besides, in [5], the IC50 was found to be 6.06 µmol.

Consider `Nn1c(COc2ccc(Cl)cc2Cl)nc2ccccc2c1=O`, for which the IC50 in [5] worked out at 224.37 µmol.

As to `Nn1c(COc2ccc(Cl)cc2Cl)nc2c(Cl)cccc2c1=O`, the inhibition of growth at 1 µg/mL in test [1] was 92.3%; in test [3], -7.2%; in [6], 93.6%; in test [8] it was 24.3%. For the same compound, the inhibition of growth at 10 µg/mL in test [2] turned out to be 95.7%; in test [4] it was 38.1%; in test [7], 98.2%; in test [9], 68.5%. Also, the IC50 in [5] was 27.23 µmol.

On to `COc1cc2nc(COc3ccc(Cl)cc3Cl)n(N)c(=O)c2cc1OC`, for which the IC50 in test [5] turned out to be 167.59 µmol.

Take `Cn1c(COc2ccc(Cl)cc2)nc2cccc(Cl)c2c1=O`: the IC50 in [5] turned out to be 201.13 µmol.

Consider `Cn1c(COc2ccc(Cl)cc2Cl)nc2c(Cl)cccc2c1=O`, for which the inhibition of growth at 1 µg/mL is -8.8% in [1], 1.4% in test [3], 32.3% in [6] and 12.3% in test [8]. In addition, the inhibition of growth at 10 µg/mL in [2] is -2.4%; in test [4], 0%; in test [7], 44.5%; in [9], 34.6%.

On to `O=c1oc(COc2ccc(Cl)cc2)nc2ccccc12`, for which the IC50 in test [5] was 30.37 µmol.

For the compound `O=c1oc(COc2ccc(Cl)cc2)nc2cccc(Cl)c12`, the IC50 in [5] worked out at 138.24 µmol.

On to `O=c1oc(COc2ccc(Cl)cc2)nc2ccc(Cl)cc12`, for which the IC50 in test [5] was determined as 22.32 µmol.

Consider `COc1cc2nc(COc3ccc(Cl)cc3)oc(=O)c2cc1OC`, for which the IC50 in test [5] is 80.14 µmol.

As to `O=c1oc(COc2ccc(Cl)cc2Cl)nc2ccccc12`, the IC50 in test [5] came to 10.34 µmol.

On to `O=c1oc(COc2ccc(Cl)cc2Cl)nc2cccc(Cl)c12`, for which the IC50 in [5] came out at 43.54 µmol.

Regarding `O=c1oc(COc2ccc(Cl)cc2Cl)nc2ccc(Cl)cc12`, the IC50 in test [5] came to 10.73 µmol.

`O=c1oc(COc2ccc(Cl)cc2Cl)nc2cc(Cl)ccc12`: the IC50 in test [5] turned out to be 11.05 µmol.

For `COc1cc2nc(COc3ccc(Cl)cc3Cl)oc(=O)c2cc1OC`, in test [5], the IC50 is 142.22 µmol.
